Measurements pooled from the literature.
Each line is one published result; the experiments were not run side by side.
Route: oral

Structure (SMILES) | system | setting | bioavailability [%]
COCCOc1cc(CC2CCN(CCc3ccc4c(c3)C(=O)CCO4)CC2)ccc1Br.O=S(=O)(O)c1ccccc1 | male rat, plasma | 10 mg/kg | 7.3
COCCOC(=O)C1=C(C)NC(C)=C(C(=O)OC(C)C)C1c1cccc([N+](=O)[O-])c1 (centres unmarked) | male Sprague-Dawley rat, plasma | 12 mg/kg | 21.9
C=CC(=O)Nc1cc(Nc2nccc(Nc3cc(Cl)c(F)cc3C(C)(C)O)n2)c(OC)cc1N1CC[C@@H](N(C)C)C1 | Wistar rat, plasma | 3 mg/kg | 39.6
N#Cc1ccc(-c2ccc(C[C@@H](C#N)NC(=O)[C@@H]3CCCCN3)cc2)cc1 | Sprague-Dawley rat, plasma | 3 mg/kg | 80
CCc1cc(OC)c2nccc(N3CCc4c(cc(Cn5ccnc5)cc4-c4cn(C)nc4C(F)(F)F)C3=O)c2c1 | male Sprague-Dawley rat, plasma | 50 mg/kg | 65
Cc1cc(C(=O)O)nc(N2C[C@H]3C[C@@H](c4ccccc4C(F)(F)F)C[C@H]3C2)n1 | Sprague-Dawley rat, plasma | 12.7 µmol/kg, single dose | > 100
O=C(Nc1cc(F)c(F)c(F)c1)c1ccc(F)c(S(=O)(=O)NCc2cccc(B(O)O)c2)c1 | male Sprague-Dawley rat, plasma | 20 mg/kg | 2.85
CC(C)(O)[C@H]1CC[C@H](Nc2ccc3ncc(-c4cccc(C(F)(F)F)c4)n3n2)CC1 | female Sprague-Dawley rat, plasma | 40 mg/kg | 39
CNC(=O)c1cccc(-c2ccc([C@@H](O)[C@H]3O[C@H](CO)[C@@H](O)[C@H](O)[C@@H]3O)c(C)c2)c1 | male Sprague-Dawley rat, plasma | 10 mg/kg, single dose | 1.95
Cn1cc(-c2cc(N3CCCCS3(=O)=O)ccc2Oc2ccc(F)cc2F)c2c(F)c[nH]c2c1=O | Sprague-Dawley rat, plasma | 3 mg/kg | 20 to 30
Oc1c(Br)cc(Cl)c2cccnc12 | Sprague-Dawley rat, plasma | 20 mg/kg | 39
COc1nc2[nH]c(C(F)(F)F)nc2nc1Nc1ccc(OC(F)(F)F)cc1F | Sprague-Dawley rat, serum | 5 mg/kg | 100
CC1(C)CCN(c2c(C#N)c(=O)[nH]c3cccnc23)CC1 | male Wistar rat, plasma |  | 61
Oc1c(-n2ccnn2)cnn1-c1cc(N2CCOCC2)ncn1 | male rat, plasma | 5 mg/kg | 34
CN1CCC(COc2cnc(-c3cccc(Cn4nc(-c5cccc(C#N)c5)ccc4=O)c3)nc2)CC1 | male Sprague-Dawley rat, plasma | 20 mg/kg | 56
CCOC(=O)[C@@]12C[C@@H]1[C@@H](n1ccc3c(NC)nc(C#Cc4ccc(Cl)s4)nc31)[C@H](O)[C@@H]2O | male Sprague-Dawley rat, plasma | 5 mg/kg | 92
Oc1c(-c2cccnc2)cnn1-c1ccccn1 | rat, plasma | 30 mg/kg | 35
